From ChEMBL document CHEMBL1138118, “Synthesis and anti-HSV-1 activity of quinolonic acyclovir analogues” (Bioorg Med Chem Lett, 2006)
pEC50: −log10 of the molar value.

What was measured:
Human alphaherpesvirus 1 [1] = assay: Antiviral activity against HSV1 at 50 uM; format: functional; settings: Human alphaherpesvirus 1, ACR-29
In short: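 Vero cells (DMEM, 2% heat-inactivated FBS, 8% calf serum) were infected with HSV-1 strain ACR-29 at 1 PFU/cell for 2 h at 37 °C. The inoculum was then replaced with medium containing compound at 50 µM. After 3 days at 37 °C in 5% CO₂, supernatant titre (TCID50/mL) was measured by endpoint dilution (Reed–Muench) against untreated controls. Means of triplicates.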

Human alphaherpesvirus 1 [2] = assay: Antiviral activity against HSV1 in vero cells; format: functional, organism-based; settings: Human alphaherpesvirus 1, Vero
In short: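 Yield reduction: confluent Vero cells were infected with HSV-1 ACR-29 at moi 1 pfu/cell for 1 h at 37 °C, washed, then given medium with varying compound concentrations. At 20 h they were freeze-thawed three times and spun at 400g for 10 min at 4 °C. Titre was read by plaque assay under 1% methylcellulose for 72 h with crystal violet stain. EC50 is the concentration inhibiting virus yield by 50%.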

Vero [3] = assay: Selectivity index (CC50/EC50) in Vero cells; format: functional
In short: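 Ratio of CC50 (uninfected Vero, 72 h exposure) to EC50 (HSV-1 ACR-29 virus-yield inhibition in Vero); the two were determined in parallel.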

Vero [4] = assay: Cytotoxicity against Vero cells by MTT assay; format: functional; settings: Chlorocebus sabaeus
In short: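 Uninfected Vero monolayers were exposed to a range of compound concentrations for 72 h at 37 °C. MTT ([…]) was then added for 4 h at 37 °C, followed by 10% SDS/0.01 N HCl overnight. Absorbance was read at 540 nm against a 690 nm reference. CC50 is the concentration reducing host-cell viability by 50%.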

Human alphaherpesvirus 1 [5] = assay: Antiviral activity against HSV1 at 10 uM; format: functional; settings: Human alphaherpesvirus 1, ACR-29
In short: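 Vero cells (DMEM with 2% heat-inactivated FBS plus 8% calf serum) infected with HSV-1 strain ACR-29 at 1 PFU/cell for 2 h at 37 °C. The inoculum was replaced with medium containing compound at 10 µM; untreated infected controls got medium only. After 3 days at 37 °C in 5% CO2, supernatant titre was read by endpoint dilution (TCID50/mL, Reed-Muench). Values are means of triplicates.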

| pEC50 (Human alphaherpesvirus 1 [2]) | Structure (SMILES) | inhibition at 50 µM (Human alphaherpesvirus 1 [1]) | Selectivity index (Vero [3]) | CC50 (Vero [4]) | inhibition at 10 µM (Human alphaherpesvirus 1 [5]) |
| --- | --- | --- | --- | --- | --- |
|  | CCOC(=O)c1cn(COCCO)c2cc(OC)ccc2c1=O | 89% |  |  |  |
|  | O=C(O)c1cn(COCCO)c2ccc(Br)cc2c1=O | 58% |  |  |  |
| 6.06 | CCOC(=O)c1cn(COCCO)c2cc(Cl)ccc2c1=O | 99% | 1375 | 1200 µM |  |
|  | Cc1ccc2c(=O)c(C(=O)O)cn(COCCO)c2c1 | 79% |  |  |  |
|  | CCOC(=O)c1cn(COCCO)c2ccc(Br)cc2c1=O | 84% |  |  |  |
|  | COc1ccc2c(c1)c(=O)c(C(=O)O)cn2COCCO | 89% |  |  |  |
| 5.64 | CCOC(=O)c1cn(COCCO)c2ccc(F)cc2c1=O | 97% | >217 | > 500 µM |  |
| 5.85 | O=C(O)c1cn(COCCO)c2cc(F)ccc2c1=O | 97% | >357 | > 500 µM |  |
|  | CCOC(=O)c1cn(COCCO)c2cc(C)ccc2c1=O | 77% |  |  |  |
|  | CCOC(=O)c1cn(COCCO)c2cc(F)ccc2c1=O | 65% |  |  |  |
|  | O=C(O)c1cn(COCCO)c2cc([N+](=O)[O-])ccc2c1=O | 77% |  |  |  |
| 6.10 | CCOC(=O)c1cn(COCCO)c2ccc(Cl)cc2c1=O | 97% | 1562 | 1250 µM |  |
| 5.49 | CCOC(=O)c1cn(COCCO)c2ccc(OC)cc2c1=O | 99% | >156 | > 500 µM |  |
|  | O=C(O)c1cn(COCCO)c2ccc(F)cc2c1=O | 70% |  |  |  |
|  | COc1ccc2c(=O)c(C(=O)O)cn(COCCO)c2c1 | 79% |  |  |  |
|  | O=C(O)c1cn(COCCO)c2ccc([N+](=O)[O-])cc2c1=O | 70% |  |  |  |
| 5.82 | CCOC(=O)c1cn(COCCO)c2ccc([N+](=O)[O-])cc2c1=O | 95% | 640 | 960 µM |  |
| 6.15 | O=C(O)c1cn(COCCO)c2cc(Cl)ccc2c1=O | 96% | 1714 | 1200 µM |  |
| 5.66 | Cc1ccc2c(c1)c(=O)c(C(=O)O)cn2COCCO | 93% | >227 | > 500 µM |  |
|  | CCOC(=O)c1cn(COCCO)c2cc([N+](=O)[O-])ccc2c1=O | 77% |  |  |  |
|  | CCOC(=O)c1cn(COCCO)c2ccc(C)cc2c1=O | 82% |  |  |  |
| 5.96 | O=C(O)c1cn(COCCO)c2ccc(Cl)cc2c1=O | 98% | 1273 | 1400 µM |  |

| Structure (SMILES) | pEC50 (Human alphaherpesvirus 1 [2]) | inhibition at 50 µM (Human alphaherpesvirus 1 [1]) | Selectivity index (Vero [3]) | CC50 (Vero [4]) | inhibition at 10 µM (Human alphaherpesvirus 1 [5]) |
| --- | --- | --- | --- | --- | --- |
| Nc1nc2c(ncn2COCCO)c(=O)[nH]1 [ACYCLOVIR] | 5.96 |  | 880 | 960 µM | 96% |
